Apaf-1 act – activators of human Apaf-1 apoptosome; Apaf-1 apoptosome caspase-3 activation, DEVD-Rh110 fluorescence; active compounds read low; 0.31% of 330,000 active; activity change, negative = activation, % at 20 µM; O14727;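 active = activity change at or below -40% at 20 µM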
Target sequence (O14727 whole entry, looked up): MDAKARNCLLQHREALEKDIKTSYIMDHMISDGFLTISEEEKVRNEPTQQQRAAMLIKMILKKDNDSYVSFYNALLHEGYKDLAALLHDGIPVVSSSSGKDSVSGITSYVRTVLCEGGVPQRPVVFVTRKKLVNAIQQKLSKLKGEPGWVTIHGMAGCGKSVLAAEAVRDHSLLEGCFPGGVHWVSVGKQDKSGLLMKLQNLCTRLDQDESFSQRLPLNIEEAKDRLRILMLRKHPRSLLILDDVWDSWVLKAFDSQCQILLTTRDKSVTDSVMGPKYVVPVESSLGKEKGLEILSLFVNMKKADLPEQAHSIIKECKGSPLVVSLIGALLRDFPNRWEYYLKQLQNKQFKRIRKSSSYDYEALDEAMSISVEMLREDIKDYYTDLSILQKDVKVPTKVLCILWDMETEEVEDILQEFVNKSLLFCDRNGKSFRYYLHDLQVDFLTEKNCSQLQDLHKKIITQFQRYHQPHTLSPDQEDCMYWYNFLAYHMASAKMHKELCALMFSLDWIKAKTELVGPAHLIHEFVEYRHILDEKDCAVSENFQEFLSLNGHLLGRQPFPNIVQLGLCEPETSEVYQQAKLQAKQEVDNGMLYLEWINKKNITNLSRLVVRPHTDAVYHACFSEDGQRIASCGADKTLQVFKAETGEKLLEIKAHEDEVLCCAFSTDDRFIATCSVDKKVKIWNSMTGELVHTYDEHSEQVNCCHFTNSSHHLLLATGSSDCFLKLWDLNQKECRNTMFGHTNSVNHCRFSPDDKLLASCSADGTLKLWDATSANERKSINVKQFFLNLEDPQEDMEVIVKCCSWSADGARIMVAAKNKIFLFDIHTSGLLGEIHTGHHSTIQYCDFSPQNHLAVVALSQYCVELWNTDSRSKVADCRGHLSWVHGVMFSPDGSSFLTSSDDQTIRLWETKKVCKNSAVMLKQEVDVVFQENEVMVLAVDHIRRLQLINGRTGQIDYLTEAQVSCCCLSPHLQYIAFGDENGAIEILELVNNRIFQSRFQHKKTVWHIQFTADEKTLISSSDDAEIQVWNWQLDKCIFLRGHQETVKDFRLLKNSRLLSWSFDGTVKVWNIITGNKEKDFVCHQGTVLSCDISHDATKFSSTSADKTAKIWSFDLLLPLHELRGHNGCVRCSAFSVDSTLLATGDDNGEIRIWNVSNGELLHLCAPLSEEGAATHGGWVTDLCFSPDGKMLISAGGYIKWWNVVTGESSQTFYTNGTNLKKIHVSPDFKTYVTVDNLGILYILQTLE
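Material: reconstituted apoptosome of Apaf-1, cytochrome c, caspase-9, procaspase-3; times: 30 min preincubation, 50 min reaction, room temperature; measured by: fluorescence, 540 nm emission, 480 nm excitation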
Rh110 interf act – counter-screen for Apaf-1 activators: fluorescence interference | shares compounds with Apaf-1 act | Rh110 fluorescence interference, quenched caspase reaction, Ex480/Em540 | fluorescence interference (activity change), % at 20 µM, hits read low | 980 tested, under 10 active;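 active = mean activity change at or below -40% when tested at 20 µM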
Apaf-1 act conf2 – Apaf-1 (human) activation, single-dose confirmed. shares compounds with Apaf-1 act. AID 504617. 5% of 980 active. reconstituted apoptosome caspase-3 activity, DEVD-Rh110 fluorescence; active compounds read low. activity change, negative = activation, % at 20 µM;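 active = mean activity change at or below -40%, meaning activation of 40% or more, at 20 µM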
Active calls of the source: *; . = no result shown. Only a sample is shown.

SMILES	Apaf-1 act	Rh110 interf act	Apaf-1 act conf2
N#CC1(NC(=O)COC(=O)c2cc(O)c3ccccc3c2O)CCCCC1	72.7	.	.
CN(C)CCCN(C(=O)c1ccc(C(=O)c2ccccc2)cc1)c1nc2cc3c(cc2s1)OCO3	60.3	.	.
COc1ccc(NC(=O)CCl)cn1	67.2	.	.
Cc1cnc(C(=O)Nc2ccc(C)c(S(=O)(=O)N(C)C)c2)cn1	-46.7*	7.7	9.4
CCCCN(CC)S(=O)(=O)c1ccc(C(=O)N(CCCN(C)C)c2nc3cc(C)cc(C)c3s2)cc1	47.1	.	.
O=C1C(=O)c2ccc(-c3ccccc3)cc2-c2ccccc21	98.1	.	.
COC1=C(Nc2ccc(C)cc2)C(=O)c2ccccc2C1=O	61.5	.	.
Cn1c(=O)nc2n(Cc3ccccc3)c3ccccc3cc-2c1=O	-172.3*	2.4	14.2
O=C(/C=C/c1ccc(O)cc1)c1ccc(NC2=C(N3CCCCC3)C(=O)c3ccccc3C2=O)cc1	76.0	.	.
O=C1c2ccccc2C(=O)C12OC2c1cccc2ccccc12 (stereo not given)	94.5	.	.
CCCCCn1c(NC(=O)c2ccco2)c(S(=O)(=O)c2ccc(C)cc2)c2nc3ccccc3nc21	62.8	.	.
COC(=O)C1=C(C)N(Cc2ccccc2)C(=NCCc2ccccn2)N[C@H]1c1cccc(C(F)(F)F)c1	48.4	.	.
Cn1c(CCN2CCCCC2)nc2cc(NC(=O)COc3ccccc3)ccc21	52.6	.	.
COc1cc(/C=C/c2nc(N)nc(-c3ccccc3O)n2)cc(OC)c1OC	-517.1*	14.1	17.4
Clc1ccc(/C=N/Nc2ncnc3ccccc23)cc1Cl	42.8	.	.
COc1ccccc1Oc1c(C)oc2c(CN3CCN(C)CC3)c(O)ccc2c1=O	-594.9*	.	.
COc1cc2ccccc2cc1C(=O)Nc1sc2c(c1C(N)=O)CCN(C(C)C)C2	51.2	.	.
CCNC(=O)Oc1ccc[nH]c1=O	41.8	.	.
COc1ccc(-c2nn(-c3ccccc3)cc2/C=C(/C#N)C(N)=O)cc1[N+](=O)[O-]	-56.6*	12.2	-22.8
CCOC(=O)N1CCN(c2cc(NCCC(=O)O)c3c4c(onc24)-c2ccccc2C3=O)CC1	75.2	.	.
CN(C)Cc1c(C(=O)N/N=C/c2cccc(OCc3c(F)cccc3Cl)c2)nnn1-c1nonc1N	-95.7*	-3.6	11.3
Cc1cc(N)ccc1N1CCCC1	65.1	.	.
CC(C)C[C@@H]1CN=C(N)N1C[C@@H]1CCCN1C[C@H](C)N1C[C@@H](Cc2ccccc2)N(CCCC2CCCC2)C1=N	54.6	.	.
Cc1noc(/C=C/c2cccs2)c1S(=O)(=O)N1CCC(C(=O)NCCCN2CCC(C)CC2)CC1	40.0	.	.
CC1=C(C#N)C(=O)N(C2CCS(=O)(=O)C2)C(=O)/C1=C\c1ccco1 (stereo not given)	54.2	.	.
SMILES	Apaf-1 act	Rh110 interf act	Apaf-1 act conf2
COc1ccc(CC(=O)N(C)CC(=O)Nc2c(C)cccc2C)cc1S(=O)(=O)N1CCOCC1	59.7	.	.
COc1ccc(CC(=O)NNS(=O)(=O)c2ccc([N+](=O)[O-])cc2)cc1OC	-479.1*	5.5	10.5
COc1ccc([C@@H]2CC=C(C(=O)O)[C@H](c3cccc(Cl)c3)N2S(=O)(=O)c2ccc(Cl)cc2)cc1	-72.8*	-2.6	18.9
COc1ccccc1C1Nc2cccc3cccc(c23)N1	51.3	.	.
CCO[C@@H]1OC(C(=O)N2CCN(Cc3ccc4c(c3)OCO4)CC2)=C[C@H](c2ccc(C(F)(F)F)cc2)[C@H]1CCCO	41.8	.	.
CCOc1ccc(NC(=S)Nc2cccc3ccccc23)cc1	66.0	.	.
COc1ccc(C2C(C#N)=C(N)OC(C(C)(C)C)=C2C#N)cc1OC (stereo not given)	-50.5*	17.4	10.3
CCOC(=O)C(=O)Nc1cc(Cl)ccc1C	-54.4*	10.5	10.0
CC(=O)c1c(O)cc(C)n(Cc2ccccc2)c1=O	-71.1*	10.4	8.8
C#CCOCCOCCOCCNc1nc(N2CCN(C(=O)CCCCCCCCCCNC(=O)[C@H]([C@@H](C)CC)n3cc(CCCCN=C(N)N)nn3)CC2)nc(N2CCN(C(=O)CCCCCCCCCCNC(=O)[C@H]([C@@H](C)CC)n3cc(CCCCN=C(N)N)nn3)CC2)n1	41.3	.	.
COc1ccc(C[C@H]2CN3C(=NC[C@H]3Cc3ccccc3)N2CCNC(=O)c2ccc(C)c(Br)c2)cc1	42.9	.	.
CC(C)C[C@@H]1CN=C(N)N1C[C@@H]1CCCN1C[C@@H](C(C)C)N1C[C@@H](Cc2ccccc2)N(CCCC2CCCC2)C1=N	54.8	.	.
Cn1nc(-c2ccc(Cl)cc2)nc2c(=O)n(C)c(=O)nc1-2	99.0	.	.
Cc1ccccc1NC(=O)NC1CCCCCCC1	-63.2*	4.3	6.4
C#CCOCCOCCOCCNc1nc(N2CCN(C(=O)CCCCCCCCCCNC(=O)[C@H](CCCCN)n3cc(CCO)nn3)CC2)nc(N2CCN(C(=O)CCCCCCCCCCNC(=O)[C@H](CCCN=C(N)N)n3cc(C[C@@H](C)CC)nn3)CC2)n1	77.7	.	.
Cc1ccc(NC2=C/C(=N/S(=O)(=O)c3cccs3)c3ccccc3C2=O)cc1	92.4	.	.
Cc1ccc(NC(=O)Nc2nnc(CSCCOc3ccc(Cl)cc3)s2)cc1	-253.3*	2.6	11.6
Cc1cc(C)c2sc(N(CCN(C)C)C(=O)CCS(=O)(=O)c3ccccc3)nc2c1	52.5	.	.
Cc1cccc(CC(=O)NCCn2c(C)cc3ccccc32)c1	41.0	.	.
COc1ccc(OC)c2c1C(=O)c1ccccc1C2=O	63.3	.	.
CCc1ccc(S(=O)(=O)/N=C2\C=C(NS(=O)(=O)c3ccccc3)C(=O)c3ccccc32)cc1	57.4	.	.
CCCCCCSc1cccc(-c2nc3cc(C)ccn3c2NCc2ccccc2)c1	40.3	.	.
CC(C)=NOc1nc(N(C)C)nc(N(C)C)n1	-76.1*	2.6	1.0
COc1ccc2c(c1)Cc1sc(NC(C)=O)nc1-2	72.6	.	.
O=C(CSc1ccc2nnc(CCNC(=O)c3ccccc3)n2n1)Nc1ccccc1	-293.3*	3.0	-2.8
SMILES	Apaf-1 act	Rh110 interf act	Apaf-1 act conf2
O=S(=O)(NCC(Nc1ccccc1)c1ccccc1)c1ccc(Cl)cc1 (stereo not given)	-244.9*	7.8	17.8
COC(=O)C1=C(C)N(Cc2ccccc2)C(=NCC(C)C)N[C@H]1c1cccc(C(F)(F)F)c1	58.0	.	.
COC(=O)Cn1cnc2c(cnn2-c2ccccc2)c1=O	-196.9*	1.0	7.0
Cc1[nH]n(-c2ccccc2)c(=O)c1C(c1ccc(O)c([N+](=O)[O-])c1)c1c(C)[nH]n(-c2ccccc2)c1=O	87.2	.	.
Cc1ccc(C(=O)NC(=S)Nc2cccc3nsnc23)cc1	58.9	.	.
CN(C)CCCN(C(=O)c1ccco1)c1nc2ccc(F)cc2s1	-98.5*	5.6	9.8
COc1ccc(CN=Cc2[nH]c3ccc(Br)c(Cl)c3c2O)cc1	44.7	.	.
COc1ccc(-n2c(N)c(C(=O)NCC3CCCO3)c3nc4ccccc4nc32)c(OC)c1 (stereo not given)	65.8	.	.
O=C(c1cccs1)[C@@H]1[C@@H]2C(=O)N(Cc3ccc4c(c3)OCO4)C(=O)[C@@H]2C2c3ccccc3C=CN21 (stereo not given in full)	81.9	.	.
CCOc1ccc(C(=O)C(C)=O)c(OCC)c1	-43.8*	1.0	10.0
COc1ccc(/C=C2/C(=O)N(c3cccc(F)c3)N=C2C)c(OC)c1	89.7	.	.
CC(=O)c1ccc(OCC(O)CN2CCN(Cc3ccc4c(c3)OCO4)CC2)cc1 (stereo not given)	-0.2	.	.
COc1cccc2cc(C(=O)NCc3ccc(Cl)cc3)c(=N)oc12	41.6	.	.
N#Cc1c(N(CCO)CCO)nc(N)c2c(N)nc3c(c12)CC(=O)N3Cc1cccs1	72.8	.	.

Bioassay records as filed in PubChem.
